Test results reported in ChEMBL document CHEMBL2203146, “Search for anticonvulsant and analgesic active derivatives of dihydrofuran-2(3H)-one” (Bioorg Med Chem, 2012).
The source made the active and inactive calls.

Assays:
[1] = test system: Mus musculus; assay: Anesthetic activity in […] assessed as latency in response to thermal stimuli administered as 2% solution, sc measured after 15 mins by modified tail immersion test; type: functional, albino CF1
[2] = test system: Mus musculus; assay: Anesthetic activity in albino CF1 mouse assessed as latency in response to thermal stimuli administered as 1% solution, sc measured after 15 mins by modified tail immersion test; type: functional
Procedure, shortened: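 Male Albino Swiss (CD-1) mice, 6-8 per group, tested at 1% and 2% compound concentration. Tail distal 3 cm immersed in water at 50 ± 0.5 °C 15 min after treatment. Tail-withdrawal latency recorded with a 20 s cutoff. Value is % difference in latency vs vehicle-treated mice. Mean ± SEM, Student's t-test.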

[3] = test system: Mus musculus; assay: […] activity in ip dosed albino CF1 mouse assessed as inhibition of phenylbenzoquinone-induced writhing administered after 30 mins prior challenge; type: functional
Procedure, shortened: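 Male Albino Swiss (CD-1) mice, 6-8 per dose. Compound given ip in 0.5% methylcellulose. 30 min later, 0.25 ml of 0.02% phenylbenzoquinone injected. After 5 min, writhes counted over 10 min. % effect = (vehicle mean − drug mean)/vehicle mean × 100. ED50 derived; Student's t-test.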

[4] = test system: Mus musculus; assay: Analgesic activity in albino CF1 mouse assessed as inhibition of heat-induced paw licking or jumping behaviour administered after 30 mins prior heat challenge by hot plate method; type: functional
[5] = test system: Mus musculus; assay: Anticonvulsant activity in albino CF1 mouse assessed as protection against subcutaneous metrazol-induced seizures at 30 to 300 mg/kg, ip after 0.5 to 4 hrs; type: functional, organism-based
Procedure, shortened: (§1)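 CF No. 1 male mice dosed ip at 30, 100 or 300 mg/kg (saline or 0.5% methylcellulose), then given pentetrazole 85 mg/kg sc as 0.5% solution in posterior midline. Watched 30 min. Protection means no threshold seizure (single clonic spasm episode of at least 5 s). Expressed as protected/tested.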

[6] = test system: Mus musculus; assay: Neurotoxicity in albino CF1 mouse assessed as minimal motor impairment at 300 mg/kg, ip after 4 hrs by rotorod test; type: toxicity, organism-based; set-up: dose 300 mg/kg, route intraperitoneal; details: in vivo
Procedure, shortened: (§2)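 Rotarod in male CF No. 1 mice after ip dosing (30, 100, 300 mg/kg; saline or 0.5% methylcellulose) at 15–240 min. Knurled plastic rod, 1-inch diameter, 6 rpm. Toxicity means failing to stay on for 1 min on three successive attempts. Recorded as toxic/tested.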

[7] = test system: Mus musculus; assay: Neurotoxicity in albino CF1 mouse assessed as minimal motor impairment at 300 mg/kg, ip after 0.5 hr by rotorod test; type: toxicity, organism-based; set-up: dose 300 mg/kg, route intraperitoneal; details: in vivo; procedure, shortened: as §2
[8] = test system: Mus musculus; assay: Neurotoxicity in albino CF1 mouse assessed as minimal motor impairment at 100 mg/kg, ip after 4 hrs by rotorod test; type: toxicity, organism-based; set-up: dose 100 mg/kg, route intraperitoneal; details: in vivo; procedure, shortened: as §2
[9] = test system: Mus musculus; assay: Neurotoxicity in albino CF1 mouse assessed as minimal motor impairment at 100 mg/kg, ip after 1 hr by rotorod test; type: toxicity, organism-based; set-up: dose 100 mg/kg, route intraperitoneal; details: in vivo; procedure, shortened: as §2
[10] = test system: Mus musculus; assay: Neurotoxicity in albino CF1 mouse assessed as minimal motor impairment at 100 mg/kg, ip after 0.5 hr by rotorod test; type: toxicity, organism-based; set-up: dose 100 mg/kg, route intraperitoneal; details: in vivo; procedure, shortened: as §2
[11] = test system: Mus musculus; assay: Neurotoxicity in albino CF1 mouse assessed as minimal motor impairment at 100 mg/kg, ip after 0.25 hr by rotorod test; type: toxicity, organism-based; set-up: dose 100 mg/kg, route intraperitoneal; details: in vivo; procedure, shortened: as §2
[12] = test system: Mus musculus; assay: Anticonvulsant activity in albino CF1 mouse assessed as protection against maximal electroshock-induced seizures at 300 mg/kg, ip after 4 hrs; type: functional, organism-based; set-up: dose 300 mg/kg
Procedure, shortened: (§3)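 Male albino CF No. 1 mice (18–25 g) dosed ip at 30, 100 and 300 mg/kg in saline or 0.5% methylcellulose, tested 15, 30, 60 and 240 min after dosing. Maximal electroshock seizures elicited with 60-cycle alternating current. Scored as animals protected/animals tested, small qualitative groups.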

[13] = test system: Mus musculus; assay: Anticonvulsant activity in albino CF1 mouse assessed as protection against maximal electroshock-induced seizures at 300 mg/kg, ip after 0.5 hr; type: functional, organism-based; set-up: dose 300 mg/kg; procedure, shortened: as §3
[14] = test system: Mus musculus; assay: Anticonvulsant activity in albino CF1 mouse assessed as protection against maximal electroshock-induced seizures at 100 mg/kg, ip after 4 hrs; type: functional, organism-based; set-up: dose 100 mg/kg; procedure, shortened: as §3
[15] = test system: Mus musculus; assay: Anticonvulsant activity in albino CF1 mouse assessed as protection against maximal electroshock-induced seizures at 100 mg/kg, ip after 1 hr; type: functional, organism-based; set-up: dose 100 mg/kg; procedure, shortened: as §3
[16] = test system: Mus musculus; assay: Anticonvulsant activity in albino CF1 mouse assessed as protection against maximal electroshock-induced seizures at 100 mg/kg, ip after 0.5 hr; type: functional, organism-based; set-up: dose 100 mg/kg; procedure, shortened: as §3
[17] = test system: Mus musculus; assay: Anticonvulsant activity in albino CF1 mouse assessed as protection against maximal electroshock-induced seizures at 100 mg/kg, ip after 0.25 hr; type: functional, organism-based; set-up: dose 100 mg/kg; procedure, shortened: as §3
[18] = test system: Rattus norvegicus; assay: Anticonvulsant activity in po dosed Sprague-Dawley rat assessed as protection against maximal electroshock-induced seizures measured after 0.25 to 4 hrs; type: functional
Procedure, shortened: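 Male Sprague-Dawley rats, 100–150 g, dosed orally at 30 mg/kg. Maximal electroshock (60-cycle alternating current) applied at time points after dosing. Scored as animals protected/animals tested.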

[19] = test system: Rattus norvegicus; assay: Neurotoxicity in Sprague-Dawley rat assessed as minimal motor impairment at 30 mg/kg, po after 4 hrs by rotorod test; type: toxicity, organism-based; set-up: dose 30 mg/kg, route oral; details: in vivo
[20] = test system: Rattus norvegicus; assay: Neurotoxicity in Sprague-Dawley rat assessed as […] at 30 mg/kg, po after 2 hrs […]; type: toxicity, organism-based; set-up: dose 30 mg/kg, route oral; details: in vivo
[21] = test system: Rattus norvegicus; assay: Neurotoxicity in Sprague-Dawley rat assessed as […] at 30 mg/kg, po after 1 hr […]; type: toxicity, organism-based; set-up: dose 30 mg/kg, route oral; details: in vivo
[22] = test system: Rattus norvegicus; assay: Neurotoxicity in Sprague-Dawley rat assessed as minimal motor impairment at 30 mg/kg, po after 0.5 hr by rotorod test; type: toxicity, organism-based; set-up: dose 30 mg/kg, route oral; details: in vivo
[23] = test system: Rattus norvegicus; assay: Neurotoxicity in Sprague-Dawley rat assessed as […] at 30 mg/kg, po after 0.25 hr […]; type: toxicity, organism-based; set-up: dose 30 mg/kg, route oral; details: in vivo
[24] = test system: Rattus norvegicus; assay: Anticonvulsant activity in Sprague-Dawley rat assessed as protection against maximal electroshock-induced seizures at 30 mg/kg, po after 4 hrs; type: functional, organism-based; set-up: dose 30 mg/kg
Procedure, shortened: (§4)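 Male Sprague-Dawley rats (100–150 g), compound given orally at 30 mg/kg, dissolved in saline or suspended in 0.5% methylcellulose. Maximal electroshock seizures elicited with 60-cycle alternating current. Result recorded as number protected/number tested at each time point.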

[25] = test system: Rattus norvegicus; assay: Anticonvulsant activity in Sprague-Dawley rat assessed as protection against maximal electroshock-induced seizures at 30 mg/kg, po after 2 hrs; type: functional, organism-based; set-up: dose 30 mg/kg; procedure, shortened: as §4
[26] = test system: Rattus norvegicus; assay: Anticonvulsant activity in Sprague-Dawley rat assessed as protection against maximal electroshock-induced seizures at 30 mg/kg, po after 1 hr; type: functional, organism-based; set-up: dose 30 mg/kg; procedure, shortened: as §4
[27] = test system: Rattus norvegicus; assay: Anticonvulsant activity in Sprague-Dawley rat assessed as protection against maximal electroshock-induced seizures at 30 mg/kg, po after 0.5 hr; type: functional, organism-based; set-up: dose 30 mg/kg; procedure, shortened: as §4
[28] = test system: Rattus norvegicus; assay: Anticonvulsant activity in Sprague-Dawley rat assessed as protection against maximal electroshock-induced seizures at 30 mg/kg, po after 0.25 hr; type: functional, organism-based; set-up: dose 30 mg/kg; procedure, shortened: as §4
[29] = test system: Mus musculus; assay: Neurotoxicity in albino CF1 mouse assessed as minimal motor impairment at 30 mg/kg, ip after 4 hrs by rotorod test; type: toxicity, organism-based; set-up: dose 30 mg/kg, route intraperitoneal; details: in vivo; procedure, shortened: as §2
[30] = test system: Mus musculus; assay: Neurotoxicity in albino CF1 mouse assessed as minimal motor impairment at 30 mg/kg, ip after 0.5 hr by rotorod test; type: toxicity, organism-based; set-up: dose 30 mg/kg, route intraperitoneal; details: in vivo
Procedure, shortened: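 Male albino CF No. 1 mice, compound ip in saline or 0.5% methylcellulose. Rotarod: 1-inch knurled rod at 6 rpm. Toxicity is failure to stay on the rod for 1 min on three successive attempts. Expressed as toxic/tested.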

[31] = test system: Mus musculus; assay: Anticonvulsant activity in albino CF1 mouse assessed as protection against maximal electroshock-induced seizures at 30 mg/kg, ip after 0.5 hr; type: functional, organism-based; set-up: dose 30 mg/kg
Procedure, shortened: (§5)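 Male albino CF No. 1 mice, 18–25 g. Compound in saline or 0.5% methylcellulose, ip. Seizures elicited by 60-cycle alternating current maximal electroshock. Result expressed as animals protected/animals tested.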

[32] = test system: Mus musculus; assay: Anticonvulsant activity in albino CF1 mouse assessed as protection against maximal electroshock-induced seizures at 30 mg/kg, ip after 4 hrs; type: functional, organism-based; set-up: dose 30 mg/kg; procedure, shortened: as §5
[33] = test system: Mus musculus; assay: Toxicity in albino CF1 mouse assessed as proconvulsant activity at 30 to 300 mg/kg, ip after 0.5 to 4 hrs; type: organism-based; set-up: route intraperitoneal; details: in vivo; procedure, shortened: as §1

Compound | Activity [1] [%] | Activity [2] [%] | ED50 [3] [mg/kg] | ED50 [4] [mg/kg] | Activity [5] | Activity [6] | Activity [7] | Activity [8] | Activity [9] | Activity [10] | Activity [11] | Activity [12] | Activity [13] | Activity [14] | Activity [15] | Activity [16] | Activity [17] | other results
O=C1OCCC1N1CCN(c2ccccc2)CC1 (racemic) | 146 | 102 | 2.4 | 4 | inactive | Non-toxic | Toxic | Non-toxic | Non-toxic | Toxic | Non-toxic | inactive | Active | inactive | inactive | inactive | inactive | –
O=C1OCCC1N1CCN(c2cccc(C(F)(F)F)c2)CC1 (racemic) | 149 | 81 | 0.8 | 1.3 | inactive | Non-toxic | Toxic | Non-toxic | – | Non-toxic | – | inactive | Active | Active | – | inactive | – | ED50 [18]: 112 mg/kg; Activity [19]: Non-toxic; Activity [20]: Non-toxic; Activity [21]: Non-toxic; Activity [22]: Toxic; Activity [23]: Non-toxic; Activity [24]: Active; Activity [25]: Active; Activity [26]: inactive; Activity [27]: inactive; Activity [28]: inactive
COc1ccc(Cl)cc1N1CCN(C2CCOC2=O)CC1 (racemic) | 29 | 12 | 19 | 28.1 | inactive | Toxic | Toxic | Toxic | Toxic | Toxic | Non-toxic | inactive | Active | inactive | inactive | inactive | inactive | Activity [29]: Non-toxic; Activity [30]: Toxic; Activity [31]: inactive; Activity [32]: inactive
O=C1OCCC1N1CCc2ccccc2C1 (racemic) | – | – | 3.7 | 32.4 | inactive | Non-toxic | Non-toxic | Non-toxic | – | Non-toxic | – | inactive | inactive | inactive | – | inactive | – | Activity [33]: Toxic
